Test results taken from ChEMBL document CHEMBL2040750, “Hybrids of ravuconazole: synthesis and biological evaluation” (2012).
In brackets after ≈: the same amount, converted by molar mass. Activity calls are given as the source filed them. No cut-off for these calls is given here.

Key:
Type in all cases: functional
Escherichia coli [1] = assay: Antibacterial activity Escherichia coli NCIM 2109 at 100 ug/disc by agar-well diffusion assay; conditions: for zone of inhibition at 100 µg/disc: read-out: DIZ
Summary of the method: (§1)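 Agar-well diffusion screen against standard strains. Zone of inhibition is the read-out. Chloramphenicol, nystatin and ravuconazole were run as positive controls.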

Staphylococcus aureus [2] = assay: Antibacterial activity Staphylococcus aureus NCIM 2079 after 24 hrs by NCCLS method
Summary of the method: (§2)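 Broth microdilution MIC per NCCLS. Compounds dissolved in DMSO, serially diluted in growth medium, incubated at 37 °C. Read at 24 h for bacteria and 24–72 h for fungi. MIC90 taken as the first well with about 90% growth reduction relative to the drug-free well.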

Aspergillus niger [3] = assay: Antifungal activity Aspergillus niger NCIM 545 after 24 to 72 hrs by NCCLS method; summary of the method: as §2
Bacillus subtilis [4] = assay: Antibacterial activity Bacillus subtilis NCIM 2250 after 24 hrs by NCCLS method; summary of the method: as §2
Aspergillus niger [5] = assay: Antifungal activity Aspergillus niger NCIM 545 at 100 ug/disc by agar-well diffusion assay; conditions: for zone of inhibition at 100 µg/disc: read-out: DIZ; summary of the method: as §1
Escherichia coli [6] = assay: Antibacterial activity Escherichia coli NCIM 2109 after 24 hrs by NCCLS method; summary of the method: as §2
Pseudomonas aeruginosa [7] = assay: Antibacterial activity Pseudomonas aeruginosa NCIM 2036 at 100 ug/disc by agar-well diffusion assay; conditions: for zone of inhibition at 100 µg/disc: read-out: DIZ; summary of the method: as §1
Candida albicans [8] = assay: Antifungal activity Candida albicans NCIM 3471 at 100 ug/disc by agar-well diffusion assay; conditions: for zone of inhibition at 100 µg/disc: read-out: DIZ; summary of the method: as §1
Candida albicans [9] = assay: Antifungal activity Candida albicans NCIM 3471 after 24 to 72 hrs by NCCLS method; summary of the method: as §2
Pseudomonas aeruginosa [10] = assay: Antibacterial activity Pseudomonas aeruginosa NCIM 2036 after 24 hrs by NCCLS method; summary of the method: as §2
Bacillus subtilis [11] = assay: Antibacterial activity Bacillus subtilis NCIM 2250 at 100 ug/disc by agar-well diffusion assay; conditions: for zone of inhibition at 100 µg/disc: read-out: DIZ; summary of the method: as §1
Staphylococcus aureus [12] = assay: Antibacterial activity Staphylococcus aureus NCIM 2079 at 100 ug/disc by agar-well diffusion assay; conditions: for zone of inhibition at 100 µg/disc: read-out: DIZ; summary of the method: as §1

Row | Compound | zone of inhibition at 100 µg/disc (Escherichia coli [1]) [mm] | MIC (Staphylococcus aureus [2]) | MIC (Aspergillus niger [3]) | MIC (Bacillus subtilis [4]) | zone of inhibition at 100 µg/disc (Aspergillus niger [5]) [mm] | MIC (Escherichia coli [6]; NCIM 2109, 24 h) [µg/mL] | diameter of the inhibition zone (DIZ) (Pseudomonas aeruginosa [7]) | zone of inhibition at 100 µg/disc (Candida albicans [8]) [mm] | MIC (Candida albicans [9]) | MIC (Pseudomonas aeruginosa [10]) | diameter of the inhibition zone (DIZ) (Bacillus subtilis [11]) | diameter of the inhibition zone (DIZ) (Staphylococcus aureus [12]) | MIC (Bacillus subtilis [4]; NCIM 2250, 24 h) [µg/mL] | zone of inhibition at 100 µg/disc (Pseudomonas aeruginosa [7]) [mm] | MIC (Pseudomonas aeruginosa [10]; NCIM 2036, 24 h) [µg/mL] | zone of inhibition at 100 µg/disc (Bacillus subtilis [11]) [mm] | zone of inhibition at 100 µg/disc (Staphylococcus aureus [12]) [mm] | diameter of the inhibition zone (DIZ) (Candida albicans [8]) | MIC (Escherichia coli [6]) | MIC (Staphylococcus aureus [2]; NCIM 2079, 24 h) [µg/mL] | also measured
1 | Brc1ccc(/C(Cn2cncn2)=N\Nc2nc(-c3ccc(Br)cc3)cs2)cc1 | 10.9 | inactive | > 64 µg/mL | inactive | 15.3 | > 64 | inactive | 13.9 | > 64 µg/mL | inactive | inactive | inactive |  |  |  |  |  |  |  |  | 
2 | O=C(O)c1cn(C2CC2)c2cc(N3CCNCC3)c(F)cc2c1=O [CIPROFLOXACIN] | 26.2 |  |  |  |  |  |  |  |  |  |  |  | 16 (≈ 48.3 µM) | 30.9 | 16 (≈ 48.3 µM) | 26.7 | 28.4 |  |  |  | 
3 | FC(F)(F)c1cc(-c2csc(N/N=C(/Cn3cncn3)c3ccc(Br)cc3)n2)cc(C(F)(F)F)c1 | 11.4 | inactive | > 64 µg/mL | inactive | 10.9 | > 64 | inactive | 13.9 | > 64 µg/mL | inactive | inactive | inactive |  |  |  |  |  |  |  |  | 
4 | O=[N+]([O-])c1ccc(/C(Cn2cncn2)=N\Nc2nc(-c3ccc([N+](=O)[O-])cc3)cs2)cc1 | 10.8 | inactive | inactive | inactive |  | > 64 |  |  | inactive |  | inactive | inactive |  | 20.8 | 64 (≈ 142 µM) |  |  | inactive |  |  | diameter of the inhibition zone (DIZ) (Aspergillus niger [5]): inactive
5 | O=[N+]([O-])c1ccc(-c2csc(N/N=C(/Cn3cncn3)c3cc(C(F)(F)F)cc(C(F)(F)F)c3)n2)cc1 | 11.1 | inactive | inactive | inactive |  |  | inactive |  | inactive | inactive | inactive | inactive |  |  |  |  |  | inactive | inactive |  | diameter of the inhibition zone (DIZ) (Aspergillus niger [5]): inactive
6 | Fc1ccc(/C(Cn2cncn2)=N\Nc2nc(-c3ccc(Cl)cc3)cs2)cc1 | 15.9 |  | 16 µg/mL (≈ 38.8 µM) |  | 20.7 | > 64 | inactive | 18.8 | 32 µg/mL (≈ 77.5 µM) | inactive |  |  | 32 (≈ 77.5 µM) |  |  | 20.5 | 22.3 |  |  | 64 (≈ 155 µM) | 
7 | C[C@@H](c1nc(-c2ccc(C#N)cc2)cs1)[C@](O)(Cn1cncn1)c1ccc(F)cc1F [RAVUCONAZOLE] |  | inactive | 32 µg/mL (≈ 73.1 µM) | inactive | 20.2 |  | inactive | 28.6 | 1 µg/mL (≈ 2.29 µM) | inactive | inactive | inactive |  |  |  |  |  |  | inactive |  | diameter of the inhibition zone (DIZ) (Escherichia coli [1]): inactive
8 | Fc1ccc(-c2csc(N/N=C(/Cn3cncn3)c3ccc(Br)cc3)n2)cc1 |  |  | > 64 µg/mL |  | 11.9 |  | inactive | 14.4 | 64 µg/mL (≈ 140 µM) | inactive |  |  | 32 (≈ 70 µM) |  |  | 20.3 | 15.5 |  | inactive | 64 (≈ 140 µM) | diameter of the inhibition zone (DIZ) (Escherichia coli [1]): inactive
9 | Fc1ccc(/C(Cn2cncn2)=N\Nc2nc(-c3ccc(F)cc3)cs2)cc1 | 21.5 |  | 16 µg/mL (≈ 40.4 µM) |  | 20.4 | 32 (≈ 80.7 µM) |  | 16.3 | 64 µg/mL (≈ 161 µM) |  |  |  | 32 (≈ 80.7 µM) | 24.1 | 32 (≈ 80.7 µM) | 24.4 | 16.1 |  |  | 64 (≈ 161 µM) | 
10 | FC(F)(F)c1cc(-c2csc(N/N=C(/Cn3cncn3)c3ccc(Cl)cc3)n2)cc(C(F)(F)F)c1 | 15.6 |  | > 64 µg/mL | inactive | 8.66 | > 64 |  | 20.7 | 32 µg/mL (≈ 60.3 µM) |  | inactive |  |  | 26.1 | 32 (≈ 60.3 µM) |  | 11.2 |  |  | > 64 | 
11 | O=[N+]([O-])c1ccc(-c2csc(N/N=C(/Cn3cncn3)c3ccc(Cl)cc3)n2)cc1 | 10.6 | inactive | > 64 µg/mL |  | 14.5 | > 64 | inactive | 11.7 | > 64 µg/mL | inactive |  | inactive | > 64 |  |  | 12.2 |  |  |  |  | 
12 | FC(F)(F)c1cc(/C(Cn2cncn2)=N\Nc2nc(-c3ccc(Br)cc3)cs2)cc(C(F)(F)F)c1 | 17 | inactive | inactive |  |  | > 64 |  |  | inactive |  |  | inactive | > 64 | 20.4 | 32 (≈ 55.6 µM) | 10.1 |  | inactive |  |  | diameter of the inhibition zone (DIZ) (Aspergillus niger [5]): inactive
13 | O=[N+]([O-])c1ccc(/C(Cn2cncn2)=N\Nc2nc(-c3ccc(F)cc3)cs2)cc1 |  | inactive | > 64 µg/mL |  | 14.4 |  | inactive | 11.2 | > 64 µg/mL | inactive |  | inactive | > 64 |  |  | 11.3 |  |  | inactive |  | diameter of the inhibition zone (DIZ) (Escherichia coli [1]): inactive
14 | Fc1ccc(/C(Cn2cncn2)=N\Nc2nc(-c3cc(C(F)(F)F)cc(C(F)(F)F)c3)cs2)cc1 | 14.9 | inactive | 64 µg/mL (≈ 124 µM) | inactive | 13.8 | > 64 |  |  | inactive |  | inactive | inactive |  | 23.9 | 32 (≈ 62.2 µM) |  |  | inactive |  |  | 
15 | Fc1ccc(-c2csc(N/N=C(/Cn3cncn3)c3cc(C(F)(F)F)cc(C(F)(F)F)c3)n2)cc1 |  |  | 32 µg/mL (≈ 62.2 µM) |  | 17.3 |  |  | 19.4 | > 64 µg/mL |  |  |  | > 64 | 22.9 | 16 (≈ 31.1 µM) | 9.77 | 21.2 |  | inactive | 64 (≈ 124 µM) | diameter of the inhibition zone (DIZ) (Escherichia coli [1]): inactive
16 | Clc1ccc(/C(Cn2cncn2)=N\Nc2nc(-c3ccc(Br)cc3)cs2)cc1 |  |  | 64 µg/mL (≈ 135 µM) | inactive | 18.6 |  |  |  | inactive |  | inactive |  |  | 23.9 | 32 (≈ 67.5 µM) |  | 19.1 | inactive | inactive | 64 (≈ 135 µM) | diameter of the inhibition zone (DIZ) (Escherichia coli [1]): inactive
17 | O=[N+]([O-])c1ccc(/C(Cn2cncn2)=N\Nc2nc(-c3cc(C(F)(F)F)cc(C(F)(F)F)c3)cs2)cc1 |  |  | inactive | inactive |  |  |  |  | inactive |  | inactive |  |  | 16.8 | 64 (≈ 118 µM) |  | 17.2 | inactive | inactive | 64 (≈ 118 µM) | diameter of the inhibition zone (DIZ) (Escherichia coli [1]): inactive; diameter of the inhibition zone (DIZ) (Aspergillus niger [5]): inactive
18 | Fc1ccc(-c2csc(N/N=C(/Cn3cncn3)c3ccc(Cl)cc3)n2)cc1 | 13.9 |  | 32 µg/mL (≈ 77.5 µM) |  | 18.8 | > 64 | inactive | 19.1 | 32 µg/mL (≈ 77.5 µM) | inactive |  |  | 64 (≈ 155 µM) |  |  | 16.8 | 25.7 |  |  | 32 (≈ 77.5 µM) | 
19 | NYSTATIN |  |  | 16 µg/mL |  |  |  |  |  | 16 µg/mL |  |  |  |  |  |  |  |  |  |  |  | inhibition zone (IZ) (Aspergillus niger [5]): 21.6 mm; inhibition zone (IZ) (Candida albicans [8]): 23.3 mm
